# Most compounds without a hit are left out; they make up all but 2.3% or so of the library.
# ABCG2 block – inhibitors of human ABCG2 transporter, ABCB1 counter-screen; 190,000 tested, 0.1% active; Q9UNQ0; IgMXP3 cells, JC-1 efflux, flow cytometry; inhibition, % at 6.6 µM; AID 1325;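 active = inhibition above 80%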;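 note: 0% = DMSO and 100% = nicardipine control wells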
#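 Measure – % inhibition of efflux relative to nicardipine and DMSO · Test system – ABCG2 IgMXP3 and barcoded ABCB1 CCRF-Adr cell mix · Control set – nicardipine as high control, DMSO as low control · Compound – one concentration, 6.6 µM final · Signal – flow cytometry of retained JC-1 fluorescence · Timing – 10 min exposure at 25 °C with rotation, no wash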
# MEKK2 mut-MEK5 – signal of MEK5 binding to mutant human MEKK2 PB1 domain; AID 1530; percent response, % at 10 µM; 290,000 tested, 0.35% active; bead flow cytometry, Alexa488-MEK5 binding to MEKK2 mutant; in the data active = percent response above about 24%, passing the limit was not always enough
# MEKK2wt PB1 HTS – raises or lowers MEK5 binding to wildtype human MEKK2 PB1 domain. Q9Y2U5. bead flow cytometry, Alexa488-MEK5 binding to MEKK2 WT; actives lie on both sides. binding response (% of control), % at 10 µM. 290,000 tested, 1.1% active. AID 1531; in the data active = binding response below about 67% or above about 130%
# ABCB1 inh – inhibitors of human ABCB1 transporter, ABCG2 counter-screen; P08183; CCRF-Adr cells, JC-1 efflux, flow cytometry; inhibition, % at 6.6 µM; 190,000 tested, 0.067% active; AID 1326; in the data active = inhibition above about 40%;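 note: 0% = vehicle and 100% = reference inhibitor; higher value means more JC-1 retained so stronger ABCB1 efflux block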
# MEKK3 PB1 HTS – MEKK3-MEK5 PB1 interaction, increase or decrease; Q99759; bead-based flow cytometry, Alexa488-MEK5 binding to MEKK3; actives lie on both sides; 0 = blocked by unlabeled MEK5, 100 = vehicle; binding response (% of control), % at 10 µM; 290,000 tested, 1.4% active;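 active = binding response more than 3 SD above or below the average of its plate-row segment, actives on both sides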;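 note: Alexa488 bead fluorescence after subtracting the streptavidin-only scavenger bead signal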
# Target sequence (Q99759 whole entry, looked up): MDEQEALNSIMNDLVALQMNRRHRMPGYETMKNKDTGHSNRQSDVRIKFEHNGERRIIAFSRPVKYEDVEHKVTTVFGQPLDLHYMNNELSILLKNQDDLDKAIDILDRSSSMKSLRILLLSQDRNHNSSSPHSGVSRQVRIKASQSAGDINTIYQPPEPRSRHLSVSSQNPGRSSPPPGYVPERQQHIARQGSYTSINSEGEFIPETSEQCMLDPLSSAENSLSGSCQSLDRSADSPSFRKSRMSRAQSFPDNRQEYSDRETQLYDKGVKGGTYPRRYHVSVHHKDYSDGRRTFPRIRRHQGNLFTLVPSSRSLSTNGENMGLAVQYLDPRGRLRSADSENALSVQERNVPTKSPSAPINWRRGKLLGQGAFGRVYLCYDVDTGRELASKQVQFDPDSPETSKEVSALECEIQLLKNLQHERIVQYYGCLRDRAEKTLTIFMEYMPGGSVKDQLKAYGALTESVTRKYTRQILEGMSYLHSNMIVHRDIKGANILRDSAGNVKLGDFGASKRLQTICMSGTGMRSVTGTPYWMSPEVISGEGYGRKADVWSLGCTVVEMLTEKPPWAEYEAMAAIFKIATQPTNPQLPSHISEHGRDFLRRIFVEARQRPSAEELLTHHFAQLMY
# MEKK2wt confirm – raises or lowers MEK5 binding to wildtype human MEKK2, retest; shares compounds with MEKK3 PB1 HTS; bead flow cytometry, Alexa488-MEK5 binding to MEKK2 WT; actives lie on both sides; binding response (% of control), % at 10 µM; 5,900 tested, 2.4% active; in the data active = binding response below about 16% or above about 210%; inactive = in between
# MEKK2mut confirm – signal of MEK5 binding to mutant human MEKK2, retest | shares compounds with MEKK3 PB1 HTS | bead flow cytometry, Alexa488-MEK5 binding to MEKK2 mutant | percent response, % at 10 µM | 5,900 tested, 2% active; in the data active = percent response mostly above about 71%, no sharp cut-off; inactive = mostly below about 38%;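 note: higher means compound restores mutant binding toward wildtype level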
# MEKK3 confirm – MEKK3-MEK5 PB1 inhibition, single concentration confirmation | shares compounds with MEKK3 PB1 HTS | bead flow cytometry, Alexa488-MEK5 binding to MEKK3; active compounds read low | 5,900 tested, 1.8% active | binding response (% of control), % at 10 µM;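 active = binding response below 72% of control, or above a set upper limit, though filed actives all read lower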;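 note: 100% = DMSO only wells and 0% = binding blocked by excess unlabeled MEK5; lower values mean stronger disruption of MEK5 binding to MEKK3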
# Numbers without * were called inactive; . = no result shown; [ ] = remark or other dose.
SMILES,ABCG2 block,MEKK2 mut-MEK5,MEKK2wt PB1 HTS,ABCB1 inh,MEKK3 PB1 HTS,MEKK2wt confirm,MEKK2mut confirm,MEKK3 confirm
Cc1cc2ccccc2n1CCNC(=O)c1ccccc1,2,-33,75,0,66*[inhibitor],30,-32,59*
CC(C)OC(=O)NC(Nc1ccccc1C(=O)O)(C(F)(F)F)C(F)(F)F,.,29,134,.,132*,101,1,100
CCc1c(C)nc(SCC(=O)NNC(=O)c2ccco2)[nH]c1=O,.,2,98,.,95,.,.,.
CCOc1ccc(C(=O)NCC(c2cccs2)N(C)C)cc1OCC (configuration not stated),19,-2,94,1,70*[inhibitor],100,5,103
CC1CCCCC1NC(=O)CSc1nnc(CC(=O)Nc2ccccc2F)n1C (configuration not stated),.,3,101,.,97,.,.,.
COc1ccccc1Nc1nc(NCc2ccco2)c2ccccc2n1,.,42,177*,.,117,149,23,106
O=c1c2c3c(sc2nc2n1CCCC2)CCC3,3,-13,80,0,72*[inhibitor],99,-6,100
Cc1ccccc1OCC(=O)Nc1ccc(S(=O)(=O)Nc2ccccn2)cc1,12,0,109,0,136*,96,1,100
Cc1ccc(N(C(=O)c2csnn2)C(C(=O)NC2CCCCC2)c2ccccn2)cc1C (configuration not stated),.,0,97,.,99,.,.,.
O=C(NC(=S)Nc1ccc(N2CCOCC2)cc1)c1cccc([N+](=O)[O-])c1,10,-2,98,1,102,.,.,.
CCn1cc(C(=O)O)c(=O)c2cc(F)c(N3CCN(C)CC3)cc21,2,3,103,0,107,.,.,.
COc1cc([C@@H]2C[C@H]3CN(c4ccccc4)C(=O)[C@]34CCCN24)cc(OC)c1OC,0,-1,95,1,97,.,.,.
CCc1cc(=O)oc2cc(OCc3ccc(C(=O)O)o3)ccc12,.,0,104,.,102,.,.,.
CN1CCc2c(sc3c2C(=O)NC(c2ccc(-c4cccc(Cl)c4)o2)N3)C1 (configuration not stated),-1,42,170*,0,82,127,48,104
CC(C)C(C(=O)Nc1ccc(N2CCOCC2)cc1)N1C(=O)c2ccccc2C1=O (configuration not stated),3,-25,-2.0*[inhibitor],1,2.0*[inhibitor],107,7,103
Cc1ccc(NC(=O)c2cccc(S(=O)(=O)N3CCN(c4ccc(F)cc4)CC3)c2)nc1,.,3,105,.,100,.,.,.
Cc1ccc(S(=O)(=O)NCc2cc(=O)n(C)c(=O)n2C)cc1C,.,2,100,.,95,.,.,.
COc1ccc(NS(=O)(=O)c2ccc(OCC(=O)N3CCOCC3)cc2)cc1Cl,.,1,102,.,102,.,.,.
CC(C)CNC(=O)COC(=O)c1cc(Cl)cc(Cl)c1N,5,0,98,1,98,.,.,.
O=C1C2CCCCC2C(=O)N1c1ccc(NC2CCN(Cc3ccccc3)CC2)c([N+](=O)[O-])c1 (configuration not stated),0,-6,102,0,94,.,.,.
Cc1ccc(C(C(=O)NC2CCCCC2)N(Cc2cccnc2)C(=O)c2csnn2)cc1 (configuration not stated),.,3,97,.,101,.,.,.
CC(=O)Oc1ccccc1-c1nc(/C=C/c2ccccc2)no1,.,0,102,.,99,.,.,.
Cc1cccc2sc(N(CCN(C)C)C(=O)c3ccc4ccccc4c3)nc12,.,18,117,.,100,.,.,.
O=C(CSc1ccc(F)cc1)NC1CCCCC1,2,-84,1.0*[inhibitor],0,2.0*[inhibitor],106,5,107
CC(=O)Nc1ccc(Nc2cc(N3CCOCC3)c3nonc3c2[N+](=O)[O-])cc1,4,-17,49,0,45*[inhibitor],101,-1,103
SMILES,ABCG2 block,MEKK2 mut-MEK5,MEKK2wt PB1 HTS,ABCB1 inh,MEKK3 PB1 HTS,MEKK2wt confirm,MEKK2mut confirm,MEKK3 confirm
COc1ccc(/C=N/N=C2\SCC(=O)N2c2c(C)n(C)n(-c3ccccc3)c2=O)cc1OC,-3,4,108,-1,146*,102,2,104
CCCCCCCCNC(C)C(O)c1ccc(SC(C)C)cc1 (configuration not stated),-1,48*,142*,1,114,198,51,108
CCn1c(SCC(=O)Nc2ccc3c(c2)OCO3)nnc1C(C)C,.,-6,98,.,95,.,.,.
O=C(CCl)Nc1cc(S(=O)(=O)N2CCCCCC2)ccc1Cl,16,0,100,1,130*,107,2,106
COc1ccc(CNC(=O)CNC(C)c2ccc(F)cc2)cc1 (configuration not stated),.,3,107,.,103,.,.,.
Cc1cc(C)n(-c2nc(NCCCN(C)C)c3c4c(sc3n2)CCCC4)n1,.,15,113,.,104,.,.,.
COCCN(C(=O)COC(=O)COc1ccc(Cl)c(C)c1)c1c(N)n(Cc2ccccc2)c(=O)[nH]c1=O,.,8,111,.,110,.,.,.
O=C(O)Cn1c(-c2cscn2)nc2ccccc21,1,8,133,0,123*,104,8,104
CCOC(=O)c1sc2nc(CSc3ccccc3)nc(N3CCCN(C)CC3)c2c1C,11,1,134,12,130*,158,21,104
CCc1ccccc1Nc1cc(C(=O)NCc2ccccn2)c2ccccc2n1,6,1,114,5,131*,100,15,101
Cc1cccc(N(C(=O)c2csnn2)C(C(=O)NC2CCCCC2)c2ccncc2)c1 (configuration not stated),.,1,103,.,103,.,.,.
COc1ccc(/C=N/NC(=O)CN(Cc2ccccc2)S(=O)(=O)c2ccc3c(c2)OCCO3)cc1,9,2,97,1,106,.,.,.
C#CCOCCOCCOCCNc1nc(N2CCN(C(=O)[C@H](CCCCN)n3cc([C@@H](N)CO)nn3)CC2)nc(N2CCN(C(=O)[C@H](Cc3cc4ccccc4[nH]3)n3cc([C@@H](N)Cc4ccc(O)cc4)nn3)CC2)n1,1,56*,190*,0,108,183,50,115
CCCCNCC1C(Oc2ccc(Cl)cc2)C(=O)N1c1ccccc1C (configuration not stated),5,1,125,4,123,.,.,.
S=C(Nc1cccc(Cl)c1)NC1CC2CCCC(C1)N2C1CCCC1 (configuration not stated),0,1,125,0,105,.,.,.
CN1CCN(c2ccc(NC(=O)c3cccc(OCc4ccccc4)c3)cc2)CC1,5,.,.,0,.,.,.,.

# Assay outcomes deposited in PubChem by NMMLSC.
